Mdm2 ligase inh = Mdm2 E3 ligase (human) inhibition. Q00987. cell-based MDM2 ubiquitination luciferase reporter, 2 h; 0 = plate control, 100 = twice control, blank-subtracted. signal enhancement, % at 5 µM. 210,000 compounds, 0.11% hits;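 active means signal enhancement of 30% or more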;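 further: luminescence tracks abundance of the self-degrading MDM2-luciferase fusion protein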
Target sequence (Q00987 whole entry, looked up, the tested form may be a part): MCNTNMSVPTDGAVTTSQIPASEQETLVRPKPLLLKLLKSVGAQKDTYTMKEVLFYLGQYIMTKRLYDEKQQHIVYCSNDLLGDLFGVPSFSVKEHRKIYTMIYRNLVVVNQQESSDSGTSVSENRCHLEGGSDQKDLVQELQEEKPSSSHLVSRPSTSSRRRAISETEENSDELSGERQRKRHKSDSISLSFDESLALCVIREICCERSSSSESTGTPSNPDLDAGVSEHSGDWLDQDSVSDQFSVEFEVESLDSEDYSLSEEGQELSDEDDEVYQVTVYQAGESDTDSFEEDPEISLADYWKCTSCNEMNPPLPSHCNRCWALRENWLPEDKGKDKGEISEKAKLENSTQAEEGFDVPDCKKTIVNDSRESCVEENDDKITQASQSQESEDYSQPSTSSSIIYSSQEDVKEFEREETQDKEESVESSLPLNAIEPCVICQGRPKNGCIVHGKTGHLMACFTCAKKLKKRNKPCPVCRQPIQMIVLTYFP
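system = mammalian cells stably expressing self-ubiquitinating, self-degrading MDM2 E3–luciferase fusion | quantity = 2000 cells per well seeded | incubation = 4 h cell settling then 2 h compound exposure, 37 °C | signal = SteadyLite luminescence, 15 min reagent step | benchmarks = plate control and blank wells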
S1P3 antag-1 = blocks the human S1P3 receptor; AID 485; CHO S1P3 NFAT-BLA reporter, FRET fluorescence, antagonist mode; inhibition, % at 4.98 µM; 170,000 compounds, 0.27% hits; Q99500;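 active means inhibition above the plate cutoff, the mean inhibition of test wells on that plate plus 3 SD, cut at about 28% in these data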;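 further: cells challenged with S1P at its EC80 of 0.8 µM; blue over green emission ratio from cleaved BLA substrate after 4 h stimulation; 0% = S1P-stimulated wells and 100% = unstimulated DMSO-only wells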
Hsp70 activator = switches on Hsp70 transcription. 200,000 compounds, 0.04% hits. HeLa Hsp70 promoter luciferase reporter, luminescence; scaled: vehicle 0, proteasome-inhibitor control 100%. AID 1203. activation, % at 10 µM;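 active means activation above the mean across all tested compounds plus 3 SD, cutoff set per campaign, cut at about 5.5% in these data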;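 further: 100% = MG132 at 30 µM as the positive control and 0% = DMSO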
CHOP inh = blocks CHOP induction under ER stress; CHO-K1 CHOP-promoter luciferase, tunicamycin-induced, 15-18 h; inhibition, % at 10 µM; 220,000 compounds, 3.8% hits;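 active means compounds that reduced the stress-induced luciferase reporter signal by more than about 70% of percent inhibition, limit read from the data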;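 further: 0% = tunicamycin plus vehicle and 100% = wells without tunicamycin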
S1P3 antag-2 = confirmation of human S1P3 receptor antagonists | shares compounds with S1P3 antag-1 | CHO S1P3 NFAT-BLA reporter, FRET, antagonist mode | inhibition, % at 4.98 µM | 240 compounds, 30% hits;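 active means inhibition above the hit threshold that was computed for the earlier primary screen, cut at about 30% in these data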;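 further: 0% = S1P-stimulated wells and 100% = unstimulated DMSO-only wells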
The depositor's hits bear a star; x = no result shown; ! = repeats disagree. An excerpt weighted towards active compounds, which were near 4% of everything screened.

SMILES	Mdm2 ligase inh	S1P3 antag-1	Hsp70 activator	CHOP inh	S1P3 antag-2
CCn1c(=O)c(C(=O)Nc2ncccc2C)c(O)c2ccccc21	-1	-14	0	39	x
O=[N+]([O-])c1cccc(-c2nnc(-c3ccccc3)o2)c1	-7	-1	0	80*	x
Cc1cc(C)n(-c2nc(NC(C)C)nc(NC(C)C)n2)n1	-6	2	0	-168	x
CCOC(=O)c1cc(C#N)c(N2CCN(c3ccc(OC)cc3)CC2)[nH]c1=O	5	-8	0	47	x
CC(C)(C)c1cc(C(=O)Nc2ccc(F)cc2)n(Cc2ccc(F)cc2)n1	-31	30*	x	45	24
CCOc1ccc(/C=N/NC(=O)c2c(-c3ccccc3)noc2C)cc1	-6	2	0	26	x
COc1cc(NC(=O)CC(C)C)ccc1NC(=O)c1ccco1	x	10	0	x	x
CCCc1nc2c(=O)n(C)c(=O)nc-2n(C)n1	3	72*	0	104*	107*
O=C(CCC1CCCCC1)NCc1ccc(F)cc1	0	0	0	52	x
COc1ccc(CNCc2ccco2)cc1OCc1ccccc1	-5	x	0	18	x
COc1cc(/C=N\NC(=O)c2ccc(Cn3nc([N+](=O)[O-])c(Cl)c3C)o2)ccc1O	-30	x	0	-18	x
O=C(CNc1n[nH]c(=O)[nH]c1=O)N/N=C/c1cccnc1	-16	39*	0	0	-12
COc1cnc(-c2ccccn2)nc1Oc1ccc(F)cc1F	-11	29*	0	-51	-4
CC(C)(C)OC(=O)NNC(=O)Nc1ccccc1C(F)(F)F	-12	-14	0	-11	x
CCCN1CCN(C(=S)Nc2ccccc2C(F)(F)F)CC1	-8	-8	0	10	x
O=C(COC(=O)c1cc(Cl)ccc1[N+](=O)[O-])NCc1ccc(Cl)cc1Cl	-10	-11	0	30	x
Cc1cc(C)nc(SCC(=O)Nc2ccnc3ccccc23)n1	-43	30*	0	36	8
Cc1cccc(C2(c3cccc(C)c3)CC2C(=O)Nc2ccc([N+](=O)[O-])cc2O)c1 (configuration not stated)	0	76*	0	103*	73*
CCCCN(CCCC)c1nc2ccccc2nc1C(C#N)C(=O)NCCCOC (configuration not stated)	-20	x	0	15	x
Clc1ccccc1C1=CC(c2ccco2)n2ncnc2N1 (configuration not stated)	-1	32*	x	5	7
OCCNCCCOc1cc(Cl)ccc1Cl	-11	36*	0	25	-9
CN(C)/C=C/C(=C\C(=O)C(F)(F)F)Nc1ccc(C(F)(F)F)cc1	4	45*	0	21	-6
COc1cc(C)nc(OCCNC(=O)COc2ccc(Cl)cc2C)n1	-9	-10	0	30	x
Cn1nc(-c2ccccn2)nc2c(=O)n(C)c(=O)nc1-2	x	81*	x	107*	90*
Cc1nn(C)c(C)c1CN(Cc1nc(CCC(C)C)no1)C(C)C	-21	32*	0	68	13
SMILES	Mdm2 ligase inh	S1P3 antag-1	Hsp70 activator	CHOP inh	S1P3 antag-2
O=C(O)c1ccc(-c2ccc(/C=N/Nc3ccc([N+](=O)[O-])cc3)o2)cc1	-5	29*	x	-44	-1
COc1cnc(-c2ccccn2)nc1NC(C)C	-5	29*	-1	68	19
CCc1ccc(S(=O)(=O)NCc2cn3c(C)csc3n2)s1	-21	-22	0	90*	x
O=C(C1=C[C@@H](C2CC2)C[C@@H](OCCCCO)O1)N1CCN(Cc2ccccc2)CC1	x	-13	0	0	x
O=C(Nc1ccc2ccccc2c1)C(c1ccccc1)C1CCCC1 (configuration not stated)	-11	55*	0	47	66*
OC(COC(c1ccc(Cl)cc1)c1ccc(Cl)cc1)CN1CCc2ccccc2C1 (configuration not stated)	-15	-4	0	90*	x
CNc1nc(Nc2ccccc2)nc(OCC(F)(F)F)n1	-7	39*	0	23	-5
O=C(N/N=C/c1ccc(-c2ccc([N+](=O)[O-])cc2)o1)[C@H]1C[C@@H]1c1ccccc1	x	45*	x	26	63*
O=C(OCc1cnc(Cl)s1)c1cccc(Cl)c1Cl	-3	x	1	40	x

Screening results (PubChem)
